The subject of experiment [1] is Mus musculus. Briefly: Antagonistic activity against apomorphine induced climbing in CD-1 mice, after oral administration. Type of experiment: functional. The procedure, abridged:
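Male CD-1 mice (20–25 g), usually four groups of five, dosed orally with graded doses or vehicle 30 min before submaximal apomorphine (1 mg/kg sc). Climbing scored 10, 20 and 30 min later (modified Protais method). ED50 with 95% confidence limits by Litchfield–Wilcoxon.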

For experiment [2], the system named is Rattus norvegicus. Description: Evaluation of HVA levels in limbic system in Hooded Lister rats after subcutaneous administration. As to conditions: sc.
For experiment [3], the system named is Rattus norvegicus. Briefly: Evaluation of HVA levels in striatum after subcutaneous administration to Hooded Lister rats. The conditions noted are these: sc.
The subject of experiment [4] is Rattus norvegicus. Briefly: Antagonistic activity against apomorphine induced delay in gastric emptying in Wistar rats, after subcutaneous administration. As to conditions: Stomach, sc.
The test system of experiment [5] is Rattus norvegicus. Briefly: Increase in intragastric pressure after subcutaneous administration to Wistar rats; 5-50.
In experiment [6] the test system is Rattus norvegicus. Briefly: Evaluation of prolactin levels in Hooded Lister rats after subcutaneous administration. As to conditions: sc.
The subject of experiment [7] is Rattus norvegicus. Briefly: Antagonism of amphetamine induced syereotyped behavior after intraperitoneal administration to CD rats. The conditions noted are these: ip.
The subject of experiment [8] is Mus musculus. Briefly: Percent antagonistic activity against apomorphine induced climbing in CD-1 mice at 0.5 mg/kg after oral administration. Type of experiment: functional. The method, boiled down: (§1)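 Male CD-1 mice (20–25 g), usually groups of five, given oral compound or vehicle 30 min before apomorphine 1 mg/kg sc. Climbing scored at 10, 20 and 30 min. Percent antagonism at the quoted dose.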

Experiment [9] deals with Mus musculus. Briefly: Antagonistic activity against apomorphine induced climbing in CD-1 mice at 2 mg/kg after oral administration. It is filed as functional. The procedure, abridged:
as §1

Experiment [10] relates to Rattus norvegicus. Briefly: Increase in intragastric pressure after subcutaneous administration to Wistar rats.

Structures are written as SMILES.

For the molecule `COc1cc(N)c(Cl)cc1NC(=O)C1CCN(C/C=C/c2ccccc2)CC1`, in experiment [1], the ED50 was more than 10 mg/kg.

Consider `COc1cc(N)c(Cl)cc1NC(=O)C1CCN(Cc2ccc(C)c(C)c2)CC1`, for which the ED50 in [1] is more than 8 mg/kg.

`COc1cc(N)c(Cl)cc1NC(=O)C1CCN(Cc2ccc(Cl)cc2)CC1` yielded a median effective dose (ED50) in [1] of 1.2 mg/kg.

Consider `CCCCN1CCC(C(=O)Nc2cc(Cl)c(N)cc2OC)CC1`, for which, in experiment [1], the median effective dose (ED50) was more than 10 mg/kg.

Turning to `COc1cc(N)c(Cl)cc1NC(=O)C1CCN(Cc2ccccc2)CC1`, the median effective dose (ED50) in [2] is 0.5 mg/kg; in [3], 0.4 mg/kg; in experiment [1], 0.5 mg/kg; in experiment [4], more than 50 mg/kg; in [5], more than 50 mg/kg; in experiment [6], 0.5 mg/kg. The molecule further had an ED50 in experiment [7] of 0.25 mg/kg.

`COc1cc(N)c(Cl)cc1NC(=O)C1CCN(CC2CCCCC2)CC1` had an ED50 in experiment [1] of 2.9 mg/kg.

`CCC(CC)CN1CCC(C(=O)Nc2cc(Cl)c(N)cc2OC)CC1` registered an ED50 in experiment [1] of more than 10 mg/kg.

`COc1cc(N)c(Cl)cc1NC(=O)C1CCN(CC2CCC2)CC1` gave an ED50 in [1] of more than 10 mg/kg.

Turning to `COc1cc(N)c(Cl)cc1NC(=O)C1CCN(Cc2cccs2)CC1`, the Inhibition in experiment [1] came out at 77%.

Consider `COc1cc(N)c(Cl)cc1NC(=O)C1CCN(CC2CC2)CC1`, for which the median effective dose (ED50) in [1] is more than 10 mg/kg.

On to `COc1cc(N)c(Cl)cc1NC(=O)C1CCN(CC2CCCC2)CC1`, for which the ED50 in [1] is more than 10 mg/kg.

In turn, `COc1ccc(CN2CCC(C(=O)Nc3cc(Cl)c(N)cc3OC)CC2)cc1` registered an ED50 in experiment [1] of 0.9 mg/kg.

As to `COc1cc(N)c(Cl)cc1NC(=O)C1CCN(Cc2cccc(C#N)c2)CC1`, in [1], the ED50 is more than 4 mg/kg.

In the case of `COc1cc(N)c(Cl)cc1NC(=O)C1CCN(Cc2cccc(Cl)c2)CC1`, in experiment [1], the ED50 is more than 4 mg/kg.

`COc1cc(N)c(Cl)cc1NC(=O)C1CCN(Cc2ccc(C)cc2)CC1` registered an inhibition in vivo at 0.5 mg/kg in experiment [8] of 50%.

The molecule `COc1cc(N)c(Cl)cc1NC(=O)C1CCN(Cc2cccc(C)c2)CC1` had an ED50 in experiment [1] of 2.4 mg/kg.

Regarding `CCN1CCC(C(=O)Nc2cc(Cl)c(N)cc2OC)CC1`, the 50% effective dose (ED50) in experiment [1] is more than 10 mg/kg.

Regarding `COc1cc(N)c(Cl)cc1NC(=O)C1CCN(Cc2cccc(F)c2)CC1`, the inhibition in vivo at 2 mg/kg in experiment [9] turned out to be 58%.

Consider `CCCCCCCN1CCC(C(=O)Nc2cc(Cl)c(N)cc2OC)CC1`, for which, in [1], the ED50 is more than 10 mg/kg.

`COc1cc(N)c(Cl)cc1C(=O)NC1CCN(Cc2ccccc2)CC1` [CLEBOPRIDE]: the ED50 in [2] came out at 0.2 mg/kg; in [3] it was 0.1 mg/kg; in [1] it was 0.7 mg/kg; in experiment [4] it was 0.11 mg/kg; in experiment [6], 0.14 mg/kg. The same molecule had a lowest active dose in experiment [10] of 1 mg/kg.

In turn, `CCCCCN1CCC(C(=O)Nc2cc(Cl)c(N)cc2OC)CC1` gave a 50% effective dose (ED50) in [1] of more than 10 mg/kg.

Regarding `CCOc1ccc(CN2CCC(C(=O)Nc3cc(Cl)c(N)cc3OC)CC2)cc1`, the ED50 in experiment [1] was 6.3 mg/kg.

With `COc1cc(N)c(Cl)cc1NC(=O)C1CCN(Cc2ccc(F)cc2)CC1`, the ED50 in [1] amounted to 0.6 mg/kg.

`CCCN1CCC(C(=O)Nc2cc(Cl)c(N)cc2OC)CC1`: the ED50 in [1] was more than 10 mg/kg.

In [1], `COc1cc(N)c(Cl)cc1NC(=O)C1CCN(Cc2ccsc2)CC1` displayed an ED50 of 3.4 mg/kg.

In turn, `COc1cc(N)c(Cl)cc1NC(=O)C1CCN(Cc2ccc(O)cc2)CC1` showed an ED50 in experiment [1] of more than 8 mg/kg.

`COc1cc(N)c(Cl)cc1NC(=O)C1CCN(CCc2ccccc2)CC1` came in with an ED50 in experiment [1] of more than 10 mg/kg.

On to `COc1cc(N)c(Cl)cc1NC(=O)C1CCN(Cc2ccc(OCc3ccccc3)cc2)CC1`, for which, in experiment [1], the ED50 is more than 4 mg/kg.

As to `COc1cc(N)c(Cl)cc1NC(=O)C1CCN(Cc2ccccc2F)CC1`, the ED50 in experiment [1] was more than 4 mg/kg.

For the molecule `COc1cc(N)c(Cl)cc1NC(=O)C1CCN(C2CCCC2)CC1`, the ED50 in experiment [1] was more than 10 mg/kg.

`COc1cc(N)c(Cl)cc1NC(=O)C1CCN(Cc2ccc([N+](=O)[O-])cc2)CC1` had an ED50 in experiment [1] of more than 4 mg/kg.

`CCCCCCN1CCC(C(=O)Nc2cc(Cl)c(N)cc2OC)CC1` registered an ED50 in experiment [1] of more than 10 mg/kg.

For `COc1cc(N)c(Cl)cc1NC(=O)C1CCN(Cc2ccc3c(c2)OCO3)CC1`, the ED50 in [1] was 4.3 mg/kg.

With `COc1cc(N)c(Cl)cc1NC(=O)C1CCN(Cc2ccccc2C)CC1`, at 2 mg/kg the inhibition in vivo in experiment [9] was 77%.

With `COc1cc(N)c(Cl)cc1NC(=O)C1CCN(Cc2ccccc2Cl)CC1`, in experiment [1], the ED50 was more than 4 mg/kg.

In [1], `COc1cc(N)c(Cl)cc1NC(=O)C1CCN(CC2CCCCCC2)CC1` showed an ED50 of more than 10 mg/kg.

In turn, `COc1cccc(CN2CCC(C(=O)Nc3cc(Cl)c(N)cc3OC)CC2)c1` returned an ED50 in experiment [1] of more than 4 mg/kg.

As a reminder, the ED50 is the dose at which the effect has come halfway, by size or by number of responders. Lower therefore signals an effect at a small dose. Broadly, the Inhibition is the change of the read-out against control, counted positive when it falls. What is called inhibition in vivo is the share of the control response that was lost under treatment. Lower therefore signals a weak effect.

The values are drawn from ChEMBL document CHEMBL1122414, “Anilides related to substituted benzamides. Potential antipsychotic activity of N-(4-amino-5-chloro-2-methoxyphenyl)-1-(phenylmethyl)-4-piperidinecarboxamide” (1983).
